Most compounds without a hit are left out; they make up all but 4.1% or so of the library.
RGS4 inh: RGS4 inhibitors, primary screen, cell-based, HEK293 M3R inducible RGS4, calcium flux | Regulator of G-protein signaling 4 (Homo sapiens), P49798 | Fluo-4 calcium flux; active compounds read high; triggered by carbachol at its EC20 | B-score at 10 µM | actives 0.45% (n = 310,000);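 active means B-score, a plate-corrected calcium signal, over three deviations above library mean, with baseline fluorescence within five deviations of library mean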;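 further: RGS4 expression induced by doxycycline in cells with stable M3 receptor; B-score is computed from the integrated fluorescence ratio over baseline after carbachol; higher B-score means a larger calcium signal and so more RGS4 inhibition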
Target sequence (P49798 whole entry, looked up): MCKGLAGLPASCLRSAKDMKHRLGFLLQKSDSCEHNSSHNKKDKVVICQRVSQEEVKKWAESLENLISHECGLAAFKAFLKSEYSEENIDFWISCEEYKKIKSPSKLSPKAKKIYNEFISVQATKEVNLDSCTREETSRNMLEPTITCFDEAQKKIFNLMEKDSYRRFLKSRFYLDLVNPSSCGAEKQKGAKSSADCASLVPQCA
Kir21 block: inhibitors of mouse Kir2.1 inward-rectifier potassium channel. Inward rectifier potassium channel 2 (Mus musculus), P35561. HEK293-Kir2.1, FluxOR thallium flux fluorescence; active compounds read low. B-score at 10 µM. actives 0.85% (n = 310,000);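 active means fluorescence ratio B-score at or below minus 3 SD of library scores, with starting-brightness B-score within 2 SD, cut at about -4.2 in these data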;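 further: channel flux triggered by added potassium and thallium sulfate stimulus; B-score of peak minus minimum fluorescence over baseline after thallium stimulus; more negative B-score means stronger Kir2.1 block with less thallium influx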
RGS4 act: RGS4 potentiators or activators, primary screen, cell-based, HEK293 M3R inducible RGS4, calcium flux; AID 463111, 2010; actives 0.92% (n = 310,000); B-score at 10 µM; carbachol calcium flux Fluo4; active compounds read low;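 active means B-score of the integrated calcium signal more than 4 SD below the library mean, with starting fluorescence not abnormally high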;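 further: negative B-score means reduced calcium response which marks RGS4 activation or potentiation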
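Also added: carbachol at ECmax as muscarinic agonist stimulus; Assay system: HEK293 cells with stable M3R and inducible RGS4; Timing: overnight RGS4 induction, 30 min dye load 37 °C, 20 min compound RT; Measured by: Fluo4-AM (2 µM) calcium-flux fluorescence, kinetic read.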
MrgX1 allo act: positive allosteric modulators of MrgX1, primary screen, HEK293 cells, Fluo-4 calcium flux | FDSS; active compounds read high | B-score at 10 µM | actives 0.63% (n = 310,000) | AID 588675, 2011;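 active means plate-corrected calcium response at least 3 library SD above typical, normal starting fluorescence, not activating the receptor alone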;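 further: compound read alongside a low EC10 to EC30 dose of BAM8-22 agonist; peak minus trough fluorescence over baseline measured at the second addition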
Target sequence (Q96LB2 whole entry, looked up): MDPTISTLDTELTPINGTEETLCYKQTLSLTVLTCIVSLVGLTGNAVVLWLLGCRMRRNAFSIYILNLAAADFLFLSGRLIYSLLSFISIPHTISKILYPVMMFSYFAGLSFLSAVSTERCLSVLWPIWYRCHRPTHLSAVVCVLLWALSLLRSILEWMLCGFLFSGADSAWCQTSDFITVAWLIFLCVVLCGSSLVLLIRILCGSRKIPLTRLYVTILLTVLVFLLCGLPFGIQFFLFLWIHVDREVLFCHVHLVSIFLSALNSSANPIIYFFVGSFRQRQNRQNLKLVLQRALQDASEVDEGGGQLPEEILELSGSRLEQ
MrgX1 antagonist: antagonists of human MrgX1 receptor, primary screen, HEK293 cells, Fluo-4 calcium flux. BAM8-22 antagonism; active compounds read low. actives 1.3% (n = 310,000). B-score at 10 µM. Mas-related G-protein coupled receptor member X1 (Homo sapiens), Q96LB2;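 active means calcium-response B-score plate-corrected more than 3 library SD below zero, starting fluorescence within 5 deviations, no agonist response on first addition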;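 further: peak minus trough fluorescence over baseline after final BAM8-22 challenge near maximal dose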
MrgX1 agonist: agonists of human MrgX1 receptor, primary screen, HEK293 cells, Fluo-4 calcium flux; B-score at 10 µM; Fluo-4 calcium fluorescence, agonist mode; active compounds read high; AID 588627, 2011; actives 0.44% (n = 310,000); Mas-related G-protein coupled receptor member X1 (Homo sapiens), Q96LB2;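 active means calcium response B-score plate-corrected fluorescence ratio at least 3 library SD, with starting fluorescence B-score inside 5 SD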
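times = overnight plating, then 30 min 37 °C plus 30 min room-temperature dye loading | assay system = stable human MrgX1 HEK293 cell line | input = fifteen thousand cells per well | signal = kinetic calcium dye fluorescence, Fluo-4 NW | dosing = compound delivered in addition one of three | read-out = B-scored fluorescence response ratio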
RGS4 act valid: reduced carbachol calcium response, RGS4-induced M3R cells, confirmation, RGS4 activator project, cell-based, HEK293 M3R/RGS4 inducible, calcium flux, duplicate; carbachol calcium flux Fluo4; inhibition, % at 10 µM; shares compounds with RGS4 act; actives 89% (n = 1,100);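 active means inhibition above 3 SD of the buffer control wells, cut at about 41% in these data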;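 further: signal is the integrated peak-minus-minimum Fluo4 fluorescence over baseline ratio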
RGS4 act ctr: RGS4 activator counter-screen hit in non-induced cells; shares compounds with RGS4 act; HEK293 M3R non-induced RGS4, Fluo4 calcium flux; after carbachol challenge at its EC90; inhibition, % at 10 µM; actives 82% (n = 1,100);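 active means inhibition exceeding 3 SD of buffer-only control wells, cut at about 26% in these data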;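 further: percent drop in integrated peak-minus-baseline over baseline Fluo4 ratio after carbachol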
* = called active by the depositor; i = inactive; . = no result given.

SMILES | RGS4 inh | Kir21 block | RGS4 act | MrgX1 allo act | MrgX1 antagonist | MrgX1 agonist | RGS4 act valid | RGS4 act ctr
CCOC(=O)N1CCN(C(=O)CCS(=O)(=O)c2ccc3c(c2)CCN3C(=O)CC)CC1 | i | 0 | i | i | i | i | . | .
[2H]c1c([2H])c([2H])c(C(=O)c2sc(N3CCCCCC3)nc2-c2ccccc2)c([2H])c1[2H] | i | -1.31 | -8.29* | i | i | i | 92.0* | 61.3*
O=C(NCCSCc1ccccc1)c1ccc(C2SCC(=O)N2Cc2ccccc2)cc1 (stereo unspecified) | i | -1.67 | -11.4* | i | i | i | 88.0* | 42.3*
COc1ccccc1N1CCN(C(=O)c2ccc3c(Cl)c4c(nc3c2)CCCC4)CC1 | i | -1.93 | -9.74* | i | i | i | 86.5* | 78.8*
CCOC(=O)C1Cc2ccccc2CN1 (stereo unspecified) | i | -1.44 | i | i | i | i | . | .
CC(C)C1Oc2ccccc2C(=O)N(CC(=O)c2ccc3c(c2)OCCO3)C1=O (stereo unspecified) | i | 0.4 | -7.85* | i | i | i | 0.0 | 0.0
CN(C)CC/C=C1\c2ccccc2COc2ccccc21 | i | -0.01 | -7.95* | i | i | i | 94.0* | 92.8*
CC(C)(Oc1ccc(CCNC(=O)c2ccc(-c3ccc(Cl)cc3)o2)cc1)C(=O)O | i | 0.43 | i | i | i | i | . | .
COc1ccc(Cl)cc1NC(=O)CN(C)CC(=O)Nc1ccc(S(N)(=O)=O)cc1 | i | 0.01 | i | i | i | i | . | .
O=C(Nc1ccc2c(c1)OCCO2)c1cccc2nc3ccccc3nc12 | i | -0.01 | -9.28* | i | i | i | 85.5* | 52.3*
COc1ccc(C(CNc2nc(-c3cccnc3)nc3ccccc23)N(C)C)cc1 (stereo unspecified) | i | 0.05 | -9.32* | i | i | i | 60.5* | 83.8*
CCOCCN1CCN(C2c3ccccc3CSc3ccccc32)CC1 (stereo unspecified) | i | -1.05 | -13* | i | i | i | 92.0* | 90.3*
COc1ccc(CNC(=O)COc2ccc(S(=O)(=O)N3CCCCC3)cc2)cc1 | i | -0.7 | i | i | i | i | . | .
S=c1[nH]nc(-c2ccc(Br)cc2)n1Cc1ccco1 | i | -0.47 | -7.99* | i | i | i | 93.0* | 77.8*
CCCNC(=O)c1ccccc1NC(=O)c1ccc2c(c1)NC(=O)C(C)S2 (stereo unspecified) | i | 0.12 | -7.82* | i | i | i | 71.5* | 28.8*
C[n+]1cccc2ccc3c(c21)OC(N)=C(C#N)C3c1ccccc1 (stereo unspecified) | i | 1.33 | -11.8* | i | i | i | 76.5* | 83.8*
Cc1cccc2cc3c(N)c(C(=O)Nc4ccc(N5CCOCC5)cc4)sc3nc12 | i | -2.9 | -11.3* | i | -5.44* | i | 92.5* | 73.8*
CN(/N=C/c1ccc(N(C)C)cc1)C1=NS(=O)(=O)c2ccccc21 | i | 0.01 | i | i | i | i | . | .
CCSc1nc2sc3c(c2c(=O)n1-c1ccccc1)CCN(C(C)C)C3 | i | -0.99 | -7.88* | i | i | i | 64.5* | 0.0
COC(=O)c1ccc(CN2CCCC(CCC(=O)NCc3ccc(C)o3)C2)cc1 (stereo unspecified) | i | -0.67 | -8.99* | i | i | i | 88.0* | 70.8*
O=C(CSc1nnc2ccc(-c3ccco3)nn12)Nc1ccccc1F | i | 0.41 | i | . | . | . | . | .
O=C1CCSc2ccc(Cl)cc2N1Cc1ccc(Cl)cc1 | i | -2.22 | -10.1* | i | i | i | 89.5* | 85.8*
COc1cc2c(cc1OC)CN(C(=S)Nc1ccc(OC(F)F)cc1)CC2 | i | -0.52 | i | i | i | i | . | .
Cc1cc2c(=O)n(C)c(SCC(=O)Nc3ccccc3)nc2s1 | i | 0.08 | i | i | i | i | . | .
CN1CCN(CC(=O)Nc2c(C(=O)c3ccccc3)oc3ccccc23)CC1 | i | -3.02 | -9.96* | i | i | i | 70.0* | 26.8*
SMILES | RGS4 inh | Kir21 block | RGS4 act | MrgX1 allo act | MrgX1 antagonist | MrgX1 agonist | RGS4 act valid | RGS4 act ctr
CCOc1ccc(N(CC(=O)Nc2cccnc2)S(=O)(=O)c2ccc(C)cc2)cc1 | i | 0 | i | i | i | i | . | .
COC(=O)c1sccc1NC(=O)CC1C(=O)NCCN1C(=O)Nc1ccc(C(F)(F)F)cc1 (stereo unspecified) | i | 0 | i | i | i | i | . | .
Cc1ccc(N(CCC#N)C(=O)CN2C(=O)NC(Cc3ccccc3)C2=O)cc1 (stereo unspecified) | i | 1.2 | i | i | i | i | . | .
c1ccc(CNc2nc(-c3cccnc3)nc3ccccc23)cc1 | i | 1.53 | -8.43* | i | i | i | 83.5* | 36.8*
CCC1Oc2ccccc2C(=O)N(CC(=O)c2ccc3c(c2)OCCO3)C1=O (stereo unspecified) | i | -1.44 | -8.09* | i | i | i | 72.5* | 83.8*
CN(C)CC/C=C1/c2ccccc2Sc2ccc(Cl)cc21 | i | -4.28* | -9.46* | i | i | i | 93.5* | 95.8*
CCOC(=O)CSc1nnc(COc2cccc(C)c2)o1 | i | 0.23 | i | i | i | i | . | .
COc1cc(C(=O)Nc2ccc3c(c2)N(C(=O)CCN(C)C)c2ccccc2CC3)cc(OC)c1OC | i | 0.1 | -11.7* | i | i | i | 91.5* | 79.3*
O=C(OCC(=O)N1CCN(c2ccccc2)CC1)c1ccco1 | i | -0.81 | i | . | . | . | . | .
